ChEMBL document CHEMBL4118097, “Selective Inhibitors of Dual Leucine Zipper Kinase (DLK, MAP3K12) with Activity in a Model of Alzheimer's Disease” (J Med Chem, 2017)

Columns and labels:
[1] = target: Serine/threonine-protein kinase Chk1 (Homo sapiens) (UniProt O14757); experiment: Inhibition of recombinant full length His-tagged human CHK1 expressed in baculovirus expression system at 1 uM by FRET assay relative to control
[2] = target: Focal adhesion kinase 1 (Homo sapiens) (UniProt Q05397); experiment: Inhibition of recombinant full length GST-tagged human FAK expressed in baculovirus expression system at 1 uM by FRET assay relative to control
In short: (§1)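 Single-concentration screen at 1 μM in Life Technologies SelectScreen, across a 220-kinase panel. Z′-LYTE format measures phosphorylation of a labeled peptide by FRET. Results are reported as percent inhibition.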

[3] = target: Serine/threonine-protein kinase N1 (Homo sapiens) (UniProt Q16512); experiment: Inhibition of full length recombinant GST-tagged human PRK1 expressed in baculovirus expression system at 1 uM by FRET assay relative to control
[4] = target: Fibroblast growth factor receptor 3 (Homo sapiens) (UniProt P22607); experiment: Inhibition of recombinant His-tagged FGFR3 human cytoplasmic domain expressed in baculovirus expression system at 1 uM by FRET assay relative to control
In short: (§2)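 Single-point screen at 1 μM compound in a 220-kinase panel run by Life Technologies (SelectScreen). Z′-LYTE format: phosphorylation of a labeled peptide substrate read by FRET. Values are reported as percent inhibition.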

[5] = target: Protein kinase C delta type (Homo sapiens) (UniProt Q05655); experiment: Inhibition of recombinant full length human PKCdelta expressed in baculovirus expression system at 1 uM by FRET assay relative to control
[6] = target: Mitogen-activated protein kinase 8 (Homo sapiens, UniProt P45983); experiment: Inhibition of recombinant full length His-tagged human JNK1alpha1 expressed in baculovirus expression system by FRET assay
[7] = target: 5-hydroxytryptamine receptor 4 (Homo sapiens) (UniProt Q13639); experiment: Binding affinity to 5HT4e receptor (unknown origin) receptor at 10 uM relative to control
In short: (§3)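 Broad radioligand-binding and enzyme screening panel covering 42 targets (biogenic amine and neuropeptide receptors, ion channels, neurotransmitter transporters, acetylcholinesterase). Single test concentration of 10 μM. Results expressed as binding relative to control, with a hit defined as >50% of control.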

[8] = target: Mitogen-activated protein kinase 11 (Homo sapiens) (UniProt Q15759); experiment: Inhibition of recombinant full length His-tagged human p38beta expressed in baculovirus expression system at 1 uM by FRET assay relative to control
[9] = target: Muscle, skeletal receptor tyrosine-protein kinase (Homo sapiens) (UniProt O15146); experiment: Inhibition of recombinant GST-tagged human MUSK cytoplasmic domain expressed in baculovirus expression system at 1 uM by FRET assay relative to control; in short: as §2
[10] = target: Mitogen-activated protein kinase kinase kinase kinase 4 (Homo sapiens) (UniProt O95819); experiment: Inhibition of recombinant GST-tagged human MAP4K4 (1 to 328 residues) expressed in baculovirus expression system at 1 uM by FRET assay relative to control; in short: as §2
[11] = target: Macrophage colony-stimulating factor 1 receptor (Homo sapiens, UniProt P07333); experiment: Inhibition of recombinant His-tagged human CSF1R cytoplasmic domain (538 to 910 residues) expressed in baculovirus expression system at 1 uM by FRET assay relative to control; in short: as §2
[12] = target: Mitogen-activated protein kinase kinase kinase 12 (Mus musculus) (UniProt Q60700); experiment: Inhibition of DLK in CD-1 mouse DRG neuron assessed as axonal protection pre-incubated for 2 hrs before NGF deprivation for 16 to 20 hrs by Campenot chamber based fluorescence assay
In short: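 High-content imaging assay of axon degeneration, with automated quantification of axons. Protection is expressed relative to a positive control in which degeneration was not induced. EC50 was taken from dose-response curves, each point being the average of three independent assays ± SD.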

[13] = target: Receptor tyrosine-protein kinase erbB-4 (Homo sapiens) (UniProt Q15303); experiment: Inhibition of recombinant N-terminal GST-tagged human ErbB4 cytoplasmic domain expressed in baculovirus expression system at 1 uM by FRET assay relative to control; in short: as §1
[14] = target: Proto-oncogene tyrosine-protein kinase Src (Homo sapiens) (UniProt P12931); experiment: Inhibition of recombinant full length C-terminal His-tagged human Src cytoplasmic domain expressed in baculovirus expression system at 1 uM by FRET assay relative to control; in short: as §1
[15] = target: Macrophage-stimulating protein receptor (Homo sapiens) (UniProt Q04912); experiment: Inhibition of recombinant GST-tagged human Ron cytoplasmic domain ([…] to 1400 residues) expressed in baculovirus expression system at 1 uM by FRET assay relative to control; in short: as §2
[16] = target: Peroxisome proliferator-activated receptor alpha (Homo sapiens) (UniProt Q07869); experiment: Binding affinity to recombinant human PPARalpha at 10 uM relative to control; in short: as §3
[17] = target: T1, Mitogen-activated protein kinase 9 (Homo sapiens, UniProt P45984); experiment: Inhibition of recombinant full length His-tagged human JNK2 ([…]) expressed in baculovirus expression system at by FRET assay
[18] = target: T1, Mitogen-activated protein kinase 9; experiment: Inhibition of recombinant full length His-tagged human JNK2 ([…]) expressed in baculovirus expression system at 1 uM by FRET assay relative to control
[19] = target: Opioid receptors; mu/kappa/delta (Homo sapiens) (UniProt P41145+P41143+P35372); experiment: Binding affinity to opiod receptor (unknown origin) receptor at 10 uM relative to control; format: protein assay; in short: as §3
[20] = target: Epithelial discoidin domain-containing receptor 1 (Homo sapiens) (UniProt Q08345); experiment: Inhibition of recombinant GST-tagged human DDR1 (440 to 876 residues) expressed in baculovirus expression system at 1 uM by FRET assay relative to control; in short: as §2
[21] = target: CDK7/Cyclin H/MNAT1 (Homo sapiens) (UniProt P51946+P50613+P51948); experiment: Inhibition of recombinant full length His-tagged human CDK7/cyclin H/MNAT1 expressed in baculovirus expression system at 1 uM by FRET assay relative to control
[22] = target: Homeodomain-interacting protein kinase 4 (Homo sapiens) (UniProt Q8NE63); experiment: Inhibition of recombinant full length GST-tagged human HIPK4 expressed in baculovirus expression system at 1 uM by FRET relative to control; in short: as §1
[23] = target: Serine/threonine-protein kinase 33 (Homo sapiens) (UniProt Q9BYT3); experiment: Inhibition of recombinant full length His-tagged human STK33 expressed in baculovirus expression system at 1 uM by FRET assay relative to control
[24] = target: Ribosomal protein S6 kinase alpha-5 (Homo sapiens) (UniProt O75582); experiment: Inhibition of recombinant full length GST-tagged human MSK1 expressed in baculovirus at 1 uM by FRET assay relative to control; in short: as §1
[25] = target: Ribosomal protein S6 kinase alpha-3 (Homo sapiens) (UniProt P51812); experiment: Inhibition of recombinant full length His-tagged human RSK2 expressed in baculovirus expression system at 1 uM by FRET assay relative to control
[26] = target: Sphingosine kinase 1 (Homo sapiens) (UniProt Q9NYA1); experiment: Inhibition of recombinant full length GST-tagged human SPHK1 expressed in baculovirus expression system at 1 uM by FRET assay relative to control; in short: as §1

Chain of Proto-oncogene tyrosine-protein kinase Src (Homo sapiens) (P12931 2-536 limits assumed): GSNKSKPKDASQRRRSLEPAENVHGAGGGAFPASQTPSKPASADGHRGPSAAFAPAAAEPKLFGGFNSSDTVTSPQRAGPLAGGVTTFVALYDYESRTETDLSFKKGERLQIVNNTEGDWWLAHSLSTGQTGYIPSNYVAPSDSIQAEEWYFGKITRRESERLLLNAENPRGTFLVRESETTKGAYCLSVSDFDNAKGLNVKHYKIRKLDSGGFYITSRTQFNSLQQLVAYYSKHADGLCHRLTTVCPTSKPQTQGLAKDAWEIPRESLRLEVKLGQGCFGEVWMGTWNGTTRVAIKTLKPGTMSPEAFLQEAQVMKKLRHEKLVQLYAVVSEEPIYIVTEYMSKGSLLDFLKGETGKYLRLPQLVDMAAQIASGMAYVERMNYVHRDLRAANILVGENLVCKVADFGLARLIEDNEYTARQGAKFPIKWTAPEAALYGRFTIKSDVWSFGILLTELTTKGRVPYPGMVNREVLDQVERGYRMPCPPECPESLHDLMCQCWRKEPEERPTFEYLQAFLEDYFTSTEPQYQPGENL
Chain of Serine/threonine-protein kinase Chk1 (Homo sapiens) (O14757 whole entry): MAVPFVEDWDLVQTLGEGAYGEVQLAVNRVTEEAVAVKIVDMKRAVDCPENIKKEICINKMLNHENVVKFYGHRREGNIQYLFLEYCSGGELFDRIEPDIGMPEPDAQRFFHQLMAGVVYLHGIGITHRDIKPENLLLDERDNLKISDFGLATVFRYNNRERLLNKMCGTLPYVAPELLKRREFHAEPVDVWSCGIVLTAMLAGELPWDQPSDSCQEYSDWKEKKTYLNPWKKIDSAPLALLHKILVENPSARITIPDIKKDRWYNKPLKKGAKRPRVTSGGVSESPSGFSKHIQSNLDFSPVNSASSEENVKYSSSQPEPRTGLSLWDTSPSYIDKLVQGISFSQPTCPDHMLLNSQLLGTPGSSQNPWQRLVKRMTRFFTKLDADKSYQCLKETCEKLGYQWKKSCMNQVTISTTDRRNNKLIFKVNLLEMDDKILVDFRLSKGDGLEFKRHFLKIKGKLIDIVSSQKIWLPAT
Chain of Peroxisome proliferator-activated receptor alpha (Homo sapiens) (Q07869 whole entry): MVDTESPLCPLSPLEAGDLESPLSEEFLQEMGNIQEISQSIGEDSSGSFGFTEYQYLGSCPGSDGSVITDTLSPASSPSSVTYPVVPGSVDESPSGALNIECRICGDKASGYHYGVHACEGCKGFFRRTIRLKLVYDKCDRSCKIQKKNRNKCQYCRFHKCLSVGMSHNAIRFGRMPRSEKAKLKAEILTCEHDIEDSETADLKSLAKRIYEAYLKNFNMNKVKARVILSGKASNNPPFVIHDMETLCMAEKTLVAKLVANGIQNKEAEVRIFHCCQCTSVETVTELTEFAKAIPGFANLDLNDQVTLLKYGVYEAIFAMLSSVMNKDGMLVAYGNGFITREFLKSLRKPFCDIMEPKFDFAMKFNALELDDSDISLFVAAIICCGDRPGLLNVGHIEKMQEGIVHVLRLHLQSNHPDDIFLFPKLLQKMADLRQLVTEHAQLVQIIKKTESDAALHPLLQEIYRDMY
Chain of Mitogen-activated protein kinase kinase kinase 12 (Mus musculus) (Q60700 whole entry): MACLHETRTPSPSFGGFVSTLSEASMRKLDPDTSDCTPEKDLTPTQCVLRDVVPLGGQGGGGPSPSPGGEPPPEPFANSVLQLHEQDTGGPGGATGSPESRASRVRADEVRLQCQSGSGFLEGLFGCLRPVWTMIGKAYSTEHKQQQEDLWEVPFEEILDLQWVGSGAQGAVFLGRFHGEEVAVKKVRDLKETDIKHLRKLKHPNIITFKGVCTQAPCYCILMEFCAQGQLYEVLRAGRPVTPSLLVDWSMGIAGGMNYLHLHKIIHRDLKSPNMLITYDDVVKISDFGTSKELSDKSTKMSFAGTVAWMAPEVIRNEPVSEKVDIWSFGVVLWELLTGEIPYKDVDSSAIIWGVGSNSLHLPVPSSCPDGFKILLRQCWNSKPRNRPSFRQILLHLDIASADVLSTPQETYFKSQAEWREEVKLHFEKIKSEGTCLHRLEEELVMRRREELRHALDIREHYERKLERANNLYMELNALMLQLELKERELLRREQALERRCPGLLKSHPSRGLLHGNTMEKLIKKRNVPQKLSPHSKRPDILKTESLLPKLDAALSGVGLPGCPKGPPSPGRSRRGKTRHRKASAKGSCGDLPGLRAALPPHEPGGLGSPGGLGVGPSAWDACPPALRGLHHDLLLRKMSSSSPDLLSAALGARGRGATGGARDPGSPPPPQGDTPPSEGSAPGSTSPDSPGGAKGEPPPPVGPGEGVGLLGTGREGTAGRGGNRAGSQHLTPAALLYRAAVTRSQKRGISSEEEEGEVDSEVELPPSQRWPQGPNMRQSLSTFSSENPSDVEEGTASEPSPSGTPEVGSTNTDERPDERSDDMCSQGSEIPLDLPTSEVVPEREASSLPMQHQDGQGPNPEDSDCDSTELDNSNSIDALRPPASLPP
Chain of Fibroblast growth factor receptor 3 (Homo sapiens) (P22607 23-806 limits assumed): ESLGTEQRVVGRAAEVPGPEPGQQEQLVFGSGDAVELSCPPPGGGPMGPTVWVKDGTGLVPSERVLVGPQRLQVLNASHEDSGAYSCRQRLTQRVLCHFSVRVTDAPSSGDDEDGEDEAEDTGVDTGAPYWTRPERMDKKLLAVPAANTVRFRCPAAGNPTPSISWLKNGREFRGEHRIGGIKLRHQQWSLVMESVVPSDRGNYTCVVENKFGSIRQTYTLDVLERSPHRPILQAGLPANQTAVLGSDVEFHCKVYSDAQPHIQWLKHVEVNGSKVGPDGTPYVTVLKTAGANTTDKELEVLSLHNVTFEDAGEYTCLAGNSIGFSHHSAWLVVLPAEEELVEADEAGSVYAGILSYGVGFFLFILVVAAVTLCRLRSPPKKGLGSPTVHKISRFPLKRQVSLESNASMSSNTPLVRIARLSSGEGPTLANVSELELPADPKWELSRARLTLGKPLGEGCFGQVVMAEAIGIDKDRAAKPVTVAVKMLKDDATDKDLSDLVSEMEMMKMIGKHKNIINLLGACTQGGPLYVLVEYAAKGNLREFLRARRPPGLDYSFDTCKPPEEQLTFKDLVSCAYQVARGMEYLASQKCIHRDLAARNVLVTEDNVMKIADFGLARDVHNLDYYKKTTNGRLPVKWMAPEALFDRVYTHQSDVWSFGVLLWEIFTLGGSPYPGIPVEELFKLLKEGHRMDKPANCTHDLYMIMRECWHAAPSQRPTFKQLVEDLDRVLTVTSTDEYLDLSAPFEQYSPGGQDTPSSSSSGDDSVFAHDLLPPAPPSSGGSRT
Chain of Opioid receptors; mu/kappa/delta (Homo sapiens) (P35372 whole entry, looked up, the tested form may be a part): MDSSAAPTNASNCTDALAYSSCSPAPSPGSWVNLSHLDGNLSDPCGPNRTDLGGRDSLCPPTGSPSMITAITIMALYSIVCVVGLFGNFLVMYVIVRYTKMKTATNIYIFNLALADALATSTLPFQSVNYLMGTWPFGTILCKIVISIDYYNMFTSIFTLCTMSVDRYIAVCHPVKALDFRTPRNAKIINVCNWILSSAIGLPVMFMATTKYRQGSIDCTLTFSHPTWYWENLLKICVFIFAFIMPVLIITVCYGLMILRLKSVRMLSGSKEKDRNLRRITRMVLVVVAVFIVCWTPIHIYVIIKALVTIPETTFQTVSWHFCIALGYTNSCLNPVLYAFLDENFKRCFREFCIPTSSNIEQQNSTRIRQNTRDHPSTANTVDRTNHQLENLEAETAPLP
Chain of Opioid receptors; mu/kappa/delta (Homo sapiens) (P41143 whole entry, looked up, the tested form may be a part): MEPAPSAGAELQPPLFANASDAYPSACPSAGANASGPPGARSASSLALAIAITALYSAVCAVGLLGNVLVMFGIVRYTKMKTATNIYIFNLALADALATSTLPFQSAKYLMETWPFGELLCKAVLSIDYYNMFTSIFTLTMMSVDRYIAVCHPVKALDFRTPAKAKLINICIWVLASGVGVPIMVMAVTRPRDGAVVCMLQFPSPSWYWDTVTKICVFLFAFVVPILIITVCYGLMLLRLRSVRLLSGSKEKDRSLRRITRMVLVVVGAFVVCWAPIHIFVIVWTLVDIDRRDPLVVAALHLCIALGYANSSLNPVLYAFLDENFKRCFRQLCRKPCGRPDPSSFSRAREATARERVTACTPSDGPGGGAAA
Chain of Opioid receptors; mu/kappa/delta (Homo sapiens) (P41145 whole entry, looked up, the tested form may be a part): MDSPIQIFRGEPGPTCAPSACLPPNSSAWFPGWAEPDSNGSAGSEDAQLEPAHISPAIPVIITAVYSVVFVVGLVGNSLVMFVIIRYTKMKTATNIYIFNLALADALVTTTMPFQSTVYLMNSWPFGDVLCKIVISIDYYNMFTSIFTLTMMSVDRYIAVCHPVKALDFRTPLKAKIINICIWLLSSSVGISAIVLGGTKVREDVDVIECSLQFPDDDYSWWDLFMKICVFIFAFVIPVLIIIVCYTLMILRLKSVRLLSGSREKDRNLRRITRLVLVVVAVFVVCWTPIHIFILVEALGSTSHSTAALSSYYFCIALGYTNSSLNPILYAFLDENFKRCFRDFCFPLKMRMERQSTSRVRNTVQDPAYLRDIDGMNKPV
Chain of Protein kinase C delta type (Homo sapiens) (Q05655 whole entry, looked up): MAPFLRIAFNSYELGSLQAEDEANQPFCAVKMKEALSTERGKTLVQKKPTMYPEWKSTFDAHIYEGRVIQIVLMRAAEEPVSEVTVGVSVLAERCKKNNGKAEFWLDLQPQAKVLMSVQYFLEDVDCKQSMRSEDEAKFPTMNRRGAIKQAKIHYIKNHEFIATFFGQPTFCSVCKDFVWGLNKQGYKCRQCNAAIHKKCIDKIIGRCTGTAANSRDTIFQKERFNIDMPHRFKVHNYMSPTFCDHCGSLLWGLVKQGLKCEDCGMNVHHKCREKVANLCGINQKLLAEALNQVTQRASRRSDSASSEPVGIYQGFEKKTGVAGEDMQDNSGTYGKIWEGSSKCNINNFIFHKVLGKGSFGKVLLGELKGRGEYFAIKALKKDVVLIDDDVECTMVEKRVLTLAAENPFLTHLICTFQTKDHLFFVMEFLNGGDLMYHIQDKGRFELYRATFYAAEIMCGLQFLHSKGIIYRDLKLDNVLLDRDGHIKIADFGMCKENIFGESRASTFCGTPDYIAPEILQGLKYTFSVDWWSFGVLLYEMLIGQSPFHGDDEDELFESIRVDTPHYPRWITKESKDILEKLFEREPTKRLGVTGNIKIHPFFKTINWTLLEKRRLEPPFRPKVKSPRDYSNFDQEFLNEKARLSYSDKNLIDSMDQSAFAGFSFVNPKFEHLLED

Structure (SMILES)	inhibition [1] [%]	inhibition [2] [%]	inhibition [3] [%]	inhibition [4] [%]	inhibition [5] [%]	IC50 [6] [µM]	Activity [7] [%]	inhibition [8] [%]	inhibition [9] [%]	inhibition [10] [%]	inhibition [11] [%]	Activity [12]	inhibition [13] [%]	inhibition [14] [%]	inhibition [15] [%]	Activity [16] [%]	IC50 [17] [µM]	inhibition [18] [%]	Activity [19] [%]	inhibition [20] [%]	further results
Nc1ncc(-c2cc([C@H]3[C@@H]4CN(C5COC5)C[C@@H]43)n(CC3CC3)n2)cc1C(F)(F)F	2.9	10.4	-8	-9.3	-0.7	> 10	> 50	2.5	27.8	21.4	54.1	Dose-dependent effect	5.3	22	0.6	> 50	> 10	0.6	> 50	-1.5	inhibition [21]: 15.7%; inhibition [22]: 6.8%; inhibition [23]: 2.8%; inhibition [24]: 1.9%; inhibition [25]: 2%; inhibition [26]: -3.3%
CC(C)n1nc(-c2cnc(N)c(OC(F)(F)F)c2)cc1[C@H]1[C@@H]2CN(C3COC3)C[C@@H]21	4.4	11.1	5.3	-1.8	0.9	> 10	> 50	9.3	4	22.1	46.3	Dose-dependent effect	2.5	23.8	5.9	> 50	> 10	4.4	> 50	5.2	inhibition [21]: 28.6%; inhibition [22]: 40.7%; inhibition [23]: 2.4%; inhibition [24]: 7.2%; inhibition [25]: 2.8%; inhibition [26]: -0.2%
